The values below come from ChEMBL document CHEMBL5712914, “Selective Janus Kinase 1 Inhibition Is a Promising Therapeutic Approach for Lupus Erythematosus Skin Lesions” (Front Immunol, 2020).

For data set [1], the target named is T1, Tyrosine-protein kinase JAK3 (Homo sapiens, UniProt P52333).
T1 sequence (P52333 whole entry): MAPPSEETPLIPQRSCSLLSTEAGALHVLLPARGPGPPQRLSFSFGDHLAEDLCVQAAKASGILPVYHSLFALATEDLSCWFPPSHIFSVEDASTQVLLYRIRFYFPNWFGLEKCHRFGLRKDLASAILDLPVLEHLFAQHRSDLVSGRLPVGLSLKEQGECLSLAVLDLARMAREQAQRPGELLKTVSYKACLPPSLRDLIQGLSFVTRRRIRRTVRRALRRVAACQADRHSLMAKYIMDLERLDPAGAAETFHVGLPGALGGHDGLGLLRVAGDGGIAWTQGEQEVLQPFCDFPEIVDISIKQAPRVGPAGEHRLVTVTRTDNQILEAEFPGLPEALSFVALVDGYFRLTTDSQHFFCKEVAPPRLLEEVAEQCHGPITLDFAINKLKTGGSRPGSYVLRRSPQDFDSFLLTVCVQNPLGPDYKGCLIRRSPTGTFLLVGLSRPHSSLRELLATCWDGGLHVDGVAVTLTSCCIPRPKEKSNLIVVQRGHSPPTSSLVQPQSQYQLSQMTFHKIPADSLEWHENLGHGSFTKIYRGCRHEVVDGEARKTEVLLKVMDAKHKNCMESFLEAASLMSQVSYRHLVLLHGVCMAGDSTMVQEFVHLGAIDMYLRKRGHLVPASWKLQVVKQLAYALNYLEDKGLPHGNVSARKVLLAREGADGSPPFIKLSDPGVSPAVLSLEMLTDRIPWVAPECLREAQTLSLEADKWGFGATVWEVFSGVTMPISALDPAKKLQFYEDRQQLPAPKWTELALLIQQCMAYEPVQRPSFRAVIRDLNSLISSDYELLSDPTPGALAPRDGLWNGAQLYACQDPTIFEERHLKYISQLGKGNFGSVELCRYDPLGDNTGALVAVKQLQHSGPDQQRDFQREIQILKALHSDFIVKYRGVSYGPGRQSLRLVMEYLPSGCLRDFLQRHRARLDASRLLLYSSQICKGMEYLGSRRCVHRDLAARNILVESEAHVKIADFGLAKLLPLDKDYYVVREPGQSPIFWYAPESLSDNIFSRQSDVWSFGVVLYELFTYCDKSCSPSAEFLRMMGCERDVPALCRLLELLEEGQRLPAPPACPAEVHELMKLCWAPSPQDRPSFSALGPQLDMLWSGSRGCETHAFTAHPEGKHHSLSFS
As to the kind of experiment: Inhibition of JAK3 in endogenous nucleic acid-stimulated human HaCaT cells assessed as reduction in CXCL10 expression at 100 nM measured after 24 hrs by ELISA.

The target in data set [2] is Tyrosine-protein kinase JAK1 (Homo sapiens) (UniProt P23458). As to the kind of experiment: Inhibition of JAK1 in endogenous nucleic acid-stimulated NHEK cells assessed as decrease in CXCL10 gene expression at 1 uM relative to control. It counts as cell-based. In short, it runs like this: (§1)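 NHEK primary keratinocytes were stimulated with endogenous nucleic acids (eNA) and then treated with inhibitor at 1 μM final, 4 samples per condition. Gene expression was compared with untreated eNA-stimulated cells. Downregulation was defined as greater than twofold with p < 0.05 by Welch's t-test.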
Target sequence in this assay (P23458 whole entry): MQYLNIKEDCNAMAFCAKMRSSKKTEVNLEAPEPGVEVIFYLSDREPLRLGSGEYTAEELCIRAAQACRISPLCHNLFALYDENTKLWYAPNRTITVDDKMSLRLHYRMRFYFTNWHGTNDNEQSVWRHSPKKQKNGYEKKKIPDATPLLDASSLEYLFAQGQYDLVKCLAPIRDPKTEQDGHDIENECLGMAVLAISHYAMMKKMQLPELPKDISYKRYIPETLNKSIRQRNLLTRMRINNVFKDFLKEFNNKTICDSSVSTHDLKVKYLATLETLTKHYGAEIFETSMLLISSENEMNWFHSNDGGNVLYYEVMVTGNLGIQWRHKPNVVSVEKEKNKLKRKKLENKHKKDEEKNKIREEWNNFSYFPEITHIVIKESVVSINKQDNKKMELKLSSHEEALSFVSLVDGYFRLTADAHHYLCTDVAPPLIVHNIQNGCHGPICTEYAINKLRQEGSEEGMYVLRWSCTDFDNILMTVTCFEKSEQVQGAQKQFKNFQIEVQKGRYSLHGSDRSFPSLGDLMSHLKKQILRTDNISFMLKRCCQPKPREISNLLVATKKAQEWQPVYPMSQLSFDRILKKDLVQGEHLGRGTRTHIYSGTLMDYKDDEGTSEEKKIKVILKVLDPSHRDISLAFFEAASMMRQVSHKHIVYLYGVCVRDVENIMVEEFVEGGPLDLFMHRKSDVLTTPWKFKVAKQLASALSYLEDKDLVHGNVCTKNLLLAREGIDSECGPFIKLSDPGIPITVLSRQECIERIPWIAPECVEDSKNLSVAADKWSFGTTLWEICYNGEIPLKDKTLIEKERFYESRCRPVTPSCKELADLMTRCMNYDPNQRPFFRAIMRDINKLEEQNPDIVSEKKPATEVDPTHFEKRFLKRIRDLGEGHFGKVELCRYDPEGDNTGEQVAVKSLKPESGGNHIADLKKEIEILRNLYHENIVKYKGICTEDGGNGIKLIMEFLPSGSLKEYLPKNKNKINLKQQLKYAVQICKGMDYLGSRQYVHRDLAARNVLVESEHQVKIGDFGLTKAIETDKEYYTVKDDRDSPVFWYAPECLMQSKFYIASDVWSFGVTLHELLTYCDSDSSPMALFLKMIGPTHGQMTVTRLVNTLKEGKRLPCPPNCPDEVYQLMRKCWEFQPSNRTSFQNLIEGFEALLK

In data set [3] the test system is Mus musculus. As to the kind of experiment: Improvement in CLE-like skin lesions in 450 mJ/cm2 UV-irradiated lupus-prone TREX1-/- mouse model assessed as reduction in IFITM3 gene expression in lesional skin at 1 % administered topically for 7 days relative to control. Format: functional, organism-based. Conditions: time 7.0 day. In short, it runs like this: (§2)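 Lesional skin from TREX1–/– mice given the topical JAK1 inhibitor or placebo underwent gene expression analysis for IFN-associated genes. Differential expression was defined as a change greater than twofold with p < 0.05 by Welch's t-test against placebo.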

Data set [4] deals with Tyrosine-protein kinase JAK1 (Homo sapiens) (UniProt P23458). Kind of data set: Inhibition of JAK1 in endogenous nucleic acid-stimulated NHEK cells assessed as decrease in TRAIL gene expression at 1 uM relative to control. It counts as cell-based. In short, it runs like this: as §1
Target sequence in this assay (P23458 whole entry): as above
Data set [5] relates to Mus musculus. Kind of data set: Improvement in CLE-like skin lesions in 450 mJ/cm2 UV-irradiated lupus-prone TREX1-/- mouse model assessed as improvement in epidermal thickness at 1 % administered topically for 7 days by H and E staining based histological analysis. Conditions: time 7.0 day. Format: functional, organism-based.
Data set [6] has as its system Mus musculus. As to the kind of experiment: Improvement in CLE-like skin lesions in 450 mJ/cm2 UV-irradiated lupus-prone TREX1-/- mouse model assessed as reduction in lession size at 1 % administered topically for 7 days measured on day 4 and 7 post-dose. It counts as functional, organism-based. Conditions: time 7.0 day. The method in brief: (§3)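 Topical treatment or placebo was given for 7 days, with n = 4 mice per group. Lesions were photographed daily and mice weighed every 2 days. Erythema, induration, scaling and lesion size were scored with the mouse-adapted revised CLASI (Mouse RCLASI) and reported as mean ± SEM.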

Data set [7] concerns Mus musculus. As to the kind of experiment: Improvement in CLE-like skin lesions in 450 mJ/cm2 UV-irradiated lupus-prone TREX1-/- mouse model assessed as improvement in infiltrating dermal immune cells at 1 % administered topically for 7 days by H and E staining based histological analysis. It counts as functional, organism-based. Conditions: time 7.0 day. The method in brief: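 Lesional skin from the topically treated or placebo-treated groups was processed for H&E and anti-CD45 immunohistology and viewed at ×400. Dermal infiltrate was graded as a CD45 inflammation score. Values are mean ± SEM and were compared by Mann-Whitney U test.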

For data set [8], the system named is Mus musculus. As to the kind of experiment: Improvement in CLE-like skin lesions in 450 mJ/cm2 UV-irradiated lupus-prone TREX1-/- mouse model assessed as reduction in erythema at 1 % administered topically for 7 days measured on day 4 and 7 post-dose. Conditions: time 7.0 day. It counts as functional, organism-based. The method in brief: as §3
In data set [9] the test system is Mus musculus. Kind of data set: Improvement in CLE-like skin lesions in 450 mJ/cm2 UV-irradiated lupus-prone TREX1-/- mouse model assessed as reduction in CXCL9 gene expression in lesional skin at 1 % administered topically for 7 days relative to control. Format: functional, organism-based. Conditions: time 7.0 day. The method in brief: as §2
Data set [10] concerns Mus musculus. Kind of data set: Improvement in CLE-like skin lesions in 450 mJ/cm2 UV-irradiated lupus-prone TREX1-/- mouse model assessed as reduction in CCL7 gene expression in lesional skin at 1 % administered topically for 7 days relative to control. Format: functional, organism-based. Conditions: time 7.0 day. The method in brief:
as §2

The target of data set [11] is Tyrosine-protein kinase JAK1 (Homo sapiens) (UniProt P23458). Kind of data set: Inhibition of JAK1 in endogenous nucleic acid-stimulated NHEK cells assessed as decrease in CXCL11 gene expression at 1 uM relative to control. It counts as cell-based. In short, it runs like this: as §1
Target sequence in this assay (P23458 whole entry): as above
Data set [12] deals with Mus musculus. Kind of data set: Improvement in CLE-like skin lesions in 450 mJ/cm2 UV-irradiated lupus-prone TREX1-/- mouse model assessed as reduction in IRF1 gene expression in lesional skin at 1 % administered topically for 7 days relative to control. Format: functional, organism-based. Conditions: time 7.0 day. In short, it runs like this:
as §2

The test system of data set [13] is Mus musculus. Kind of data set: Improvement in CLE-like skin lesions in 450 mJ/cm2 UV-irradiated lupus-prone TREX1-/- mouse model assessed as reduction in IRF7 gene expression in lesional skin at 1 % administered topically for 7 days relative to control. Format: functional, organism-based. Conditions: time 7.0 day. In short, it runs like this: as §2
In data set [14] the test system is Mus musculus. Kind of data set: Improvement in CLE-like skin lesions in 450 mJ/cm2 UV-irradiated lupus-prone TREX1-/- mouse model assessed as reduction in CCL5 gene expression in lesional skin at 1 % administered topically for 7 days relative to control. Format: functional, organism-based. Conditions: time 7.0 day. The method in brief:
as §2

Data set [15] concerns the target Tyrosine-protein kinase JAK1 (Homo sapiens) (UniProt P23458). As to the kind of experiment: Inhibition of JAK1 in endogenous nucleic acid-stimulated NHEK cells assessed as decrease in Caspase 10 gene expression at 1 uM relative to control. It counts as cell-based. The method in brief: as §1
Target sequence in this assay (P23458 whole entry): as above
Data set [16] has the same target. Kind of data set: Inhibition of JAK1 in endogenous nucleic acid-stimulated NHEK cells assessed as decrease in TREX1 gene expression at 1 uM relative to control. It counts as cell-based. In short, it runs like this: as §1
Target sequence in this assay (P23458 whole entry): as above
In data set [17] the test system is Mus musculus. Kind of data set: Improvement in CLE-like skin lesions in 450 mJ/cm2 UV-irradiated lupus-prone TREX1-/- mouse model assessed as reduction in CCL9 gene expression in lesional skin at 1 % administered topically for 7 days relative to control. Format: functional, organism-based. Conditions: time 7.0 day. In short, it runs like this:
as §2

Data set [18] concerns Mus musculus. As to the kind of experiment: Improvement in CLE-like skin lesions in 450 mJ/cm2 UV-irradiated lupus-prone TREX1-/- mouse model assessed as reduction in IRF9 gene expression in lesional skin at 1 % administered topically for 7 days relative to control. Format: functional, organism-based. Conditions: time 7.0 day. In short, it runs like this: as §2
Data set [19] concerns Mus musculus. Kind of data set: Improvement in CLE-like skin lesions in 450 mJ/cm2 UV-irradiated lupus-prone TREX1-/- mouse model assessed as reduction in scaling at 1 % administered topically for 7 days measured on day 4 and 7 post-dose. It counts as functional, organism-based. Conditions: time 7.0 day. The method in brief: as §3
Data set [20] relates to Mus musculus. As to the kind of experiment: Improvement in CLE-like skin lesions in 450 mJ/cm2 UV-irradiated lupus-prone TREX1-/- mouse model assessed as reduction in induration at 1 % administered topically for 7 days measured on day 4 and 7 post-dose. Format: functional, organism-based. Conditions: time 7.0 day. The method in brief:
as §3

Data set [21] addresses Tyrosine-protein kinase JAK1 (Homo sapiens) (UniProt P23458). Kind of data set: Inhibition of JAK1 in endogenous nucleic acid-stimulated NHEK cells assessed as decrease in BlyS gene expression at 1 uM relative to control. Format: cell-based. In short, it runs like this:
as §1
Target sequence in this assay (P23458 whole entry): as above

For data set [22] the target is unchanged. As to the kind of experiment: Inhibition of JAK1 in endogenous nucleic acid-stimulated human HaCaT cells assessed as reduction in CXCL10 expression at 1 uM measured after 24 hrs by ELISA. On the technique in general: In an ELISA, binding on a coated surface is turned into a signal by an enzyme label.
Target sequence in this assay (P23458 whole entry, looked up): as the sequence (P23458 whole entry) above
The subject of data set [23] is Mus musculus. As to the kind of experiment: Improvement in CLE-like skin lesions in 450 mJ/cm2 UV-irradiated lupus-prone TREX1-/- mouse model assessed as reduction in CXCL10 gene expression in lesional skin at 1 % administered topically for 7 days relative to control. Format: functional, organism-based. Conditions: time 7.0 day. The method in brief:
as §2

For data set [24], the target named is Tyrosine-protein kinase JAK1 (Homo sapiens) (UniProt P23458). As to the kind of experiment: Inhibition of JAK1 in endogenous nucleic acid-stimulated NHEK cells assessed as decrease in AIM2 gene expression at 1 uM relative to control. Format: cell-based. In short, it runs like this:
as §1

The test system of data set [25] is Mus musculus. As to the kind of experiment: Improvement in CLE-like skin lesions in 450 mJ/cm2 UV-irradiated lupus-prone TREX1-/- mouse model assessed as reduction in IFIT1 gene expression in lesional skin at 1 % administered topically for 7 days relative to control. It counts as functional, organism-based. Conditions: time 7.0 day. The method in brief: as §2

In data set [26] the test system is Mus musculus. Kind of data set: Improvement in CLE-like skin lesions in 450 mJ/cm2 UV-irradiated lupus-prone TREX1-/- mouse model assessed as reduction in CCL2 gene expression in lesional skin at 1 % administered topically for 7 days relative to control. Format: functional, organism-based. Conditions: time 7.0 day. In short, it runs like this:
as §2

Calls of active or inactive are those of the source.

On to `CN(C)C(=O)/C(C#N)=C/c1ccc(-c2nc3cnc4[nH]ccc4c3n2C2CCCCC2)o1`, for which, in data set [1], the “inhibition (INH)” value is given as “Not Active”.

Turning to `N#CCC1(n2cc(-c3ncnc4[nH]ccc34)cn2)CN(C2CCN(C(=O)c3ccnc(C(F)(F)F)c3F)CC2)C1` [ITACITINIB], the fold change (FC) in data set [2], in data set [4], in data set [11], in data set [15], in data set [16] and in data set [21] was over 2 throughout. Also, the fold change (FC) in [24] is over 2. For the same compound, the outcome in the data set on Mus musculus [3], in the data set on Mus musculus [5], in the data set with Mus musculus [6], in the data set with Mus musculus [7], in the data set on Mus musculus [8] and in the data set with Mus musculus [9] was Active. Moreover, the outcome in the data set on Mus musculus [10], in the data set with Mus musculus [12], in the data set on Mus musculus [13], in the data set with Mus musculus [14], in the data set with Mus musculus [17] and in the data set on Mus musculus [18] was Active. Besides, the outcome with Mus musculus [19], in the data set with Mus musculus [20], in the data set with Mus musculus [23], with Mus musculus [25] and in the data set on Mus musculus [26] was Active. In data set [22], the “inhibition (INH)” value is recorded as “Active”.
